From ChEMBL document CHEMBL2203025, “6,7-Dihydroxy-1-oxoisoindoline-4-sulfonamide-containing HIV-1 integrase inhibitors” (Bioorg Med Chem Lett, 2012)

Target: T1, Human immunodeficiency virus type 1 integrase (Human immunodeficiency virus 1, UniProt Q7ZJM1)
Experiment: Inhibition of HIV1 recombinant integrase 3' processing activity using [32P]-labeled oligonucleotide a substrate after 30 mins by electrophoretic analysis
Settings: not given
Method in brief: (§1)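 Gel-based IN assay run in vitro with Mg2+ as cofactor. IC50 values were determined separately for the 3'-processing and strand transfer reactions.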

T1 sequence (Q7ZJM1 whole entry): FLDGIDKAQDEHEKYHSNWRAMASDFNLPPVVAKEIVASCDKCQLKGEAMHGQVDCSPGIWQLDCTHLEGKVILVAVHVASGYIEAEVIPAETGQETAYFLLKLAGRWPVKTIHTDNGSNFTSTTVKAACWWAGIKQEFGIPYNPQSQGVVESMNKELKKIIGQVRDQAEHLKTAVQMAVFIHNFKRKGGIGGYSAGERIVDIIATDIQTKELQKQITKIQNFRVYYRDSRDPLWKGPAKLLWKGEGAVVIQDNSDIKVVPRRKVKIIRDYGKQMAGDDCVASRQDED

Structure (SMILES)	IC50 [µM]
CN(C)S(=O)(=O)c1ccc(-c2c(O)c(O)c3c(c2S(=O)(=O)N(C)C)CN(Cc2ccc(F)c(Cl)c2)C3=O)cc1	35.2
NCCN1CCN(S(=O)(=O)c2cc(O)c(O)c3c2CN(Cc2ccc(F)c(Cl)c2)C3=O)CC1	21.2
O=C1c2c(O)c(O)cc(S(=O)(=O)N3CCOCC3)c2CN1Cc1ccc(F)c(Cl)c1	6.8
CN(CC(=O)O)S(=O)(=O)c1cc(O)c(O)c2c1CN(Cc1ccc(F)c(Cl)c1)C2=O	6.9
CC(C)c1c(O)c(O)c2c(c1S(=O)(=O)N(C)C)CN(Cc1ccc(F)c(Cl)c1)C2=O	> 111
CN(C)S(=O)(=O)c1c(O)c(O)c(O)c2c1CN(Cc1ccc(F)c(Cl)c1)C2=O	7.6
CCCCc1cc2c(c(O)c1O)C(=O)N(Cc1ccc(F)c(Cl)c1)C2	> 111
O=C1c2c(cc(-c3ccccc3)c(O)c2O)CN1Cc1ccc(F)c(Cl)c1	> 111
O=C1c2c(O)c(O)cc(S(=O)(=O)NCCCBr)c2CN1Cc1ccc(F)c(Cl)c1	14.7
Cc1c(O)c(O)c2c(c1S(=O)(=O)N(C)C)CN(Cc1ccc(F)c(Cl)c1)C2=O	49.7
CN(C)S(=O)(=O)c1ccc(-c2cc3c(c(O)c2O)C(=O)N(Cc2ccc(F)c(Cl)c2)C3)cc1	> 111
CCN(CC)S(=O)(=O)c1cc(O)c(O)c2c1CN(Cc1ccc(F)c(Cl)c1)C2=O	9.5
CNS(=O)(=O)c1cc(O)c(O)c2c1CN(Cc1ccc(F)c(Cl)c1)C2=O	17.5
O=C(O)CNS(=O)(=O)c1cc(O)c(O)c2c1CN(Cc1ccc(F)c(Cl)c1)C2=O	11.7
Cc1cc2c(c(O)c1O)C(=O)N(Cc1ccc(F)c(Cl)c1)C2	> 111
O=C1c2c(cc(O)c(O)c2O)CN1Cc1ccc(F)c(Cl)c1	36
O=C1c2c(O)c(O)cc(S(=O)(=O)NCc3ccccn3)c2CN1Cc1ccc(F)c(Cl)c1	23
CC(C)c1cc2c(c(O)c1O)C(=O)N(Cc1ccc(F)c(Cl)c1)C2	> 111
CN1CCN(S(=O)(=O)c2cc(O)c(O)c3c2CN(Cc2ccc(F)c(Cl)c2)C3=O)CC1	23
CCCCc1c(O)c(O)c2c(c1S(=O)(=O)N(C)C)CN(Cc1ccc(F)c(Cl)c1)C2=O	> 111
O=C1c2c(O)c(O)cc(S(=O)(=O)NCCN3CCNCC3)c2CN1Cc1ccc(F)c(Cl)c1	19.3
CN(C)CCCNS(=O)(=O)c1cc(O)c(O)c2c1CN(Cc1ccc(F)c(Cl)c1)C2=O	15.9
CC(C)c1c(O)c(O)c2c(c1S(=O)(=O)N1CCOCC1)CN(Cc1ccc(F)c(Cl)c1)C2=O	> 111
O=C1c2c(O)c(O)cc(S(=O)(=O)NCCN3CCOCC3)c2CN1Cc1ccc(F)c(Cl)c1	30.2

Test system: Human immunodeficiency virus 1
Experiment: Antiviral activity against HIV1 expressing wild type integrase infected in HOS cells
Format: functional, organism-based
Settings: Human immunodeficiency virus 1, HOS
Method in brief: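 HOS cells infected with a lentiviral vector carrying wild-type IN; EC50 from the infected cells.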

Structure (SMILES)	EC50 [µM]
CN(C)S(=O)(=O)c1ccc(-c2c(O)c(O)c3c(c2S(=O)(=O)N(C)C)CN(Cc2ccc(F)c(Cl)c2)C3=O)cc1	0.132
O=C1c2c(O)c(O)cc(S(=O)(=O)N3CCOCC3)c2CN1Cc1ccc(F)c(Cl)c1	0.022
CN(CC(=O)O)S(=O)(=O)c1cc(O)c(O)c2c1CN(Cc1ccc(F)c(Cl)c1)C2=O	0.14
CC(C)c1c(O)c(O)c2c(c1S(=O)(=O)N(C)C)CN(Cc1ccc(F)c(Cl)c1)C2=O	3.6
CN(C)S(=O)(=O)c1c(O)c(O)c(O)c2c1CN(Cc1ccc(F)c(Cl)c1)C2=O	0.159
O=C1c2c(O)c(O)cc(S(=O)(=O)NCCCBr)c2CN1Cc1ccc(F)c(Cl)c1	0.093
Cc1c(O)c(O)c2c(c1S(=O)(=O)N(C)C)CN(Cc1ccc(F)c(Cl)c1)C2=O	0.322
CCN(CC)S(=O)(=O)c1cc(O)c(O)c2c1CN(Cc1ccc(F)c(Cl)c1)C2=O	0.017
CNS(=O)(=O)c1cc(O)c(O)c2c1CN(Cc1ccc(F)c(Cl)c1)C2=O	0.04
O=C1c2c(ccc(O)c2O)CN1Cc1ccc(F)c(Cl)c1	0.447
O=C(O)CNS(=O)(=O)c1cc(O)c(O)c2c1CN(Cc1ccc(F)c(Cl)c1)C2=O	0.929
CN1CCN(S(=O)(=O)c2cc(O)c(O)c3c2CN(Cc2ccc(F)c(Cl)c2)C3=O)CC1	0.043
CCCCc1c(O)c(O)c2c(c1S(=O)(=O)N(C)C)CN(Cc1ccc(F)c(Cl)c1)C2=O	3.8
CC(C)c1c(O)c(O)c2c(c1S(=O)(=O)N1CCOCC1)CN(Cc1ccc(F)c(Cl)c1)C2=O	3.4

Target: T1, Human immunodeficiency virus type 1 integrase
Experiment: Inhibition of HIV1 recombinant integrase strand transfer activity using [32P]-labeled oligonucleotide a substrate after 30 mins by electrophoretic analysis
Settings: not given
Method in brief: as §1

Structure (SMILES)	IC50 [µM]
CN(C)S(=O)(=O)c1ccc(-c2c(O)c(O)c3c(c2S(=O)(=O)N(C)C)CN(Cc2ccc(F)c(Cl)c2)C3=O)cc1	0.25
NCCN1CCN(S(=O)(=O)c2cc(O)c(O)c3c2CN(Cc2ccc(F)c(Cl)c2)C3=O)CC1	0.19
O=C1c2c(O)c(O)cc(S(=O)(=O)N3CCOCC3)c2CN1Cc1ccc(F)c(Cl)c1	0.047
CN(CC(=O)O)S(=O)(=O)c1cc(O)c(O)c2c1CN(Cc1ccc(F)c(Cl)c1)C2=O	0.058
CC(C)c1c(O)c(O)c2c(c1S(=O)(=O)N(C)C)CN(Cc1ccc(F)c(Cl)c1)C2=O	0.19
CN(C)S(=O)(=O)c1c(O)c(O)c(O)c2c1CN(Cc1ccc(F)c(Cl)c1)C2=O	0.26
CCCCc1cc2c(c(O)c1O)C(=O)N(Cc1ccc(F)c(Cl)c1)C2	6.8
O=C1c2c(cc(-c3ccccc3)c(O)c2O)CN1Cc1ccc(F)c(Cl)c1	0.87
O=C1c2c(O)c(O)cc(S(=O)(=O)NCCCBr)c2CN1Cc1ccc(F)c(Cl)c1	0.11
Cc1c(O)c(O)c2c(c1S(=O)(=O)N(C)C)CN(Cc1ccc(F)c(Cl)c1)C2=O	2.8
CN(C)S(=O)(=O)c1ccc(-c2cc3c(c(O)c2O)C(=O)N(Cc2ccc(F)c(Cl)c2)C3)cc1	0.4
CCN(CC)S(=O)(=O)c1cc(O)c(O)c2c1CN(Cc1ccc(F)c(Cl)c1)C2=O	0.054
CNS(=O)(=O)c1cc(O)c(O)c2c1CN(Cc1ccc(F)c(Cl)c1)C2=O	0.12
O=C(O)CNS(=O)(=O)c1cc(O)c(O)c2c1CN(Cc1ccc(F)c(Cl)c1)C2=O	0.08
Cc1cc2c(c(O)c1O)C(=O)N(Cc1ccc(F)c(Cl)c1)C2	11.5
O=C1c2c(cc(O)c(O)c2O)CN1Cc1ccc(F)c(Cl)c1	1.5
O=C1c2c(O)c(O)cc(S(=O)(=O)NCc3ccccn3)c2CN1Cc1ccc(F)c(Cl)c1	0.37
CC(C)c1cc2c(c(O)c1O)C(=O)N(Cc1ccc(F)c(Cl)c1)C2	5.4
CN1CCN(S(=O)(=O)c2cc(O)c(O)c3c2CN(Cc2ccc(F)c(Cl)c2)C3=O)CC1	0.4
CCCCc1c(O)c(O)c2c(c1S(=O)(=O)N(C)C)CN(Cc1ccc(F)c(Cl)c1)C2=O	2.3
O=C1c2c(O)c(O)cc(S(=O)(=O)NCCN3CCNCC3)c2CN1Cc1ccc(F)c(Cl)c1	0.31
CN(C)CCCNS(=O)(=O)c1cc(O)c(O)c2c1CN(Cc1ccc(F)c(Cl)c1)C2=O	0.24
CC(C)c1c(O)c(O)c2c(c1S(=O)(=O)N1CCOCC1)CN(Cc1ccc(F)c(Cl)c1)C2=O	0.41
O=C1c2c(O)c(O)cc(S(=O)(=O)NCCN3CCOCC3)c2CN1Cc1ccc(F)c(Cl)c1	0.32

Test system: not listed separately
Experiment: Selectivity index, ratio of CC50 for human HOS cells to EC50 for HIV1 expressing wild type integrase
Format: toxicity, cell-based
Settings: read-out: Ratio CC50/EC50

Structure (SMILES)	selectivity ratio
CN(C)S(=O)(=O)c1ccc(-c2c(O)c(O)c3c(c2S(=O)(=O)N(C)C)CN(Cc2ccc(F)c(Cl)c2)C3=O)cc1	21
O=C1c2c(O)c(O)cc(S(=O)(=O)N3CCOCC3)c2CN1Cc1ccc(F)c(Cl)c1	241
CN(CC(=O)O)S(=O)(=O)c1cc(O)c(O)c2c1CN(Cc1ccc(F)c(Cl)c1)C2=O	680
CC(C)c1c(O)c(O)c2c(c1S(=O)(=O)N(C)C)CN(Cc1ccc(F)c(Cl)c1)C2=O	3
CN(C)S(=O)(=O)c1c(O)c(O)c(O)c2c1CN(Cc1ccc(F)c(Cl)c1)C2=O	29
O=C1c2c(O)c(O)cc(S(=O)(=O)NCCCBr)c2CN1Cc1ccc(F)c(Cl)c1	49
Cc1c(O)c(O)c2c(c1S(=O)(=O)N(C)C)CN(Cc1ccc(F)c(Cl)c1)C2=O	20
CCN(CC)S(=O)(=O)c1cc(O)c(O)c2c1CN(Cc1ccc(F)c(Cl)c1)C2=O	494
CNS(=O)(=O)c1cc(O)c(O)c2c1CN(Cc1ccc(F)c(Cl)c1)C2=O	108
O=C1c2c(ccc(O)c2O)CN1Cc1ccc(F)c(Cl)c1	12
O=C(O)CNS(=O)(=O)c1cc(O)c(O)c2c1CN(Cc1ccc(F)c(Cl)c1)C2=O	115
CN1CCN(S(=O)(=O)c2cc(O)c(O)c3c2CN(Cc2ccc(F)c(Cl)c2)C3=O)CC1	144
CCCCc1c(O)c(O)c2c(c1S(=O)(=O)N(C)C)CN(Cc1ccc(F)c(Cl)c1)C2=O	2
CC(C)c1c(O)c(O)c2c(c1S(=O)(=O)N1CCOCC1)CN(Cc1ccc(F)c(Cl)c1)C2=O	2

Test system: HOS
Experiment: Cytotoxicity against human HOS cells assessed as reduction in ATP level
Format: cell-based
Settings: not given

Structure (SMILES)	CC50 [µM]
CN(C)S(=O)(=O)c1ccc(-c2c(O)c(O)c3c(c2S(=O)(=O)N(C)C)CN(Cc2ccc(F)c(Cl)c2)C3=O)cc1	2.8
O=C1c2c(O)c(O)cc(S(=O)(=O)N3CCOCC3)c2CN1Cc1ccc(F)c(Cl)c1	5.3
CN(CC(=O)O)S(=O)(=O)c1cc(O)c(O)c2c1CN(Cc1ccc(F)c(Cl)c1)C2=O	95.2
CC(C)c1c(O)c(O)c2c(c1S(=O)(=O)N(C)C)CN(Cc1ccc(F)c(Cl)c1)C2=O	12.1
CN(C)S(=O)(=O)c1c(O)c(O)c(O)c2c1CN(Cc1ccc(F)c(Cl)c1)C2=O	4.6
O=C1c2c(O)c(O)cc(S(=O)(=O)NCCCBr)c2CN1Cc1ccc(F)c(Cl)c1	4.6
Cc1c(O)c(O)c2c(c1S(=O)(=O)N(C)C)CN(Cc1ccc(F)c(Cl)c1)C2=O	6.3
CCN(CC)S(=O)(=O)c1cc(O)c(O)c2c1CN(Cc1ccc(F)c(Cl)c1)C2=O	8.4
CNS(=O)(=O)c1cc(O)c(O)c2c1CN(Cc1ccc(F)c(Cl)c1)C2=O	4.3
O=C(O)CNS(=O)(=O)c1cc(O)c(O)c2c1CN(Cc1ccc(F)c(Cl)c1)C2=O	107
CN1CCN(S(=O)(=O)c2cc(O)c(O)c3c2CN(Cc2ccc(F)c(Cl)c2)C3=O)CC1	6.2
CCCCc1c(O)c(O)c2c(c1S(=O)(=O)N(C)C)CN(Cc1ccc(F)c(Cl)c1)C2=O	7
CC(C)c1c(O)c(O)c2c(c1S(=O)(=O)N1CCOCC1)CN(Cc1ccc(F)c(Cl)c1)C2=O	5.9

Test system: Human immunodeficiency virus 1
Experiment: Ratio of EC50 for HIV1 expressing integrase Y143R mutant to EC50 for HIV1 expressing wild type integrase
Format: functional
Settings: not given

Structure (SMILES)	Ratio EC50
CN(C)S(=O)(=O)c1ccc(-c2c(O)c(O)c3c(c2S(=O)(=O)N(C)C)CN(Cc2ccc(F)c(Cl)c2)C3=O)cc1	4
O=C1c2c(O)c(O)cc(S(=O)(=O)N3CCOCC3)c2CN1Cc1ccc(F)c(Cl)c1	2
CN(CC(=O)O)S(=O)(=O)c1cc(O)c(O)c2c1CN(Cc1ccc(F)c(Cl)c1)C2=O	2
CN(C)S(=O)(=O)c1c(O)c(O)c(O)c2c1CN(Cc1ccc(F)c(Cl)c1)C2=O	2
O=C1c2c(O)c(O)cc(S(=O)(=O)NCCCBr)c2CN1Cc1ccc(F)c(Cl)c1	1
Cc1c(O)c(O)c2c(c1S(=O)(=O)N(C)C)CN(Cc1ccc(F)c(Cl)c1)C2=O	2
CCN(CC)S(=O)(=O)c1cc(O)c(O)c2c1CN(Cc1ccc(F)c(Cl)c1)C2=O	3
CNS(=O)(=O)c1cc(O)c(O)c2c1CN(Cc1ccc(F)c(Cl)c1)C2=O	1
O=C1c2c(ccc(O)c2O)CN1Cc1ccc(F)c(Cl)c1	1
O=C(O)CNS(=O)(=O)c1cc(O)c(O)c2c1CN(Cc1ccc(F)c(Cl)c1)C2=O	3
CN1CCN(S(=O)(=O)c2cc(O)c(O)c3c2CN(Cc2ccc(F)c(Cl)c2)C3=O)CC1	1
CCCCc1c(O)c(O)c2c(c1S(=O)(=O)N(C)C)CN(Cc1ccc(F)c(Cl)c1)C2=O	1
CC(C)c1c(O)c(O)c2c(c1S(=O)(=O)N1CCOCC1)CN(Cc1ccc(F)c(Cl)c1)C2=O	4
